Entries after “also recorded” stand apart in the source; their conditions may differ. Like-named read-outs stand apart in the source and are kept apart here. Each block holds one molecule with its values, some of them ahead of it.
What was measured:
[1] = test system: non-transfected HL-1 cells; assay: LDH assay, protection from H2O2-induced cell death, untransfected cells; conditions: for Protection against H2O2-induced cytotoxicity in non-transfected HL-1 cells: 750 μM H2O2, LDH assay
[2] = test system: A3AR-transfected HL-1 cells; assay: LDH assay, protection from H2O2-induced cell death, hA3AR-transfected cells; assay type: cell-based, mouse; conditions: for Protection against H2O2-induced cytotoxicity in A3AR-transfected HL-1 cells: 750 μM H2O2; for IC50: HL-1, read-out: Protection from cell death induced by H2O2, transfected cells, IC50; for EC50: read-out: Protection of A3 AR-transfected cells against H2O2, EC50 (lactate dehydrogenase release)
[3] = molecular target: T1, hA3AR (Homo sapiens, UniProt P0DMS8); conditions: read-out: Binding, Ki, A3; [125I]AB-MECA; previously reported; cited from earlier work
T1 sequence (P0DMS8 1-318): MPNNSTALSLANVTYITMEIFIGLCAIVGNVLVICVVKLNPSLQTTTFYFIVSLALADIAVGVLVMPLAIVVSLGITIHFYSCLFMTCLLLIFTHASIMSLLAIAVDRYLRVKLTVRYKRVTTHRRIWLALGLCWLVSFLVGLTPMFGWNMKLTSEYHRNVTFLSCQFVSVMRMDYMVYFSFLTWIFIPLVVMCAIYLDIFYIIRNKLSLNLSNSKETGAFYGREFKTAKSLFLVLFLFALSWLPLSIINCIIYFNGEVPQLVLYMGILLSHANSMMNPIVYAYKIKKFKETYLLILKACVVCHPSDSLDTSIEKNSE

[4] = molecular target: T2, hA2AAR (Homo sapiens, UniProt P29274); conditions: read-out: Binding, Ki, A2A; [3H]CGS21680; previously reported; cited from earlier work
T2 sequence (P29274 whole entry): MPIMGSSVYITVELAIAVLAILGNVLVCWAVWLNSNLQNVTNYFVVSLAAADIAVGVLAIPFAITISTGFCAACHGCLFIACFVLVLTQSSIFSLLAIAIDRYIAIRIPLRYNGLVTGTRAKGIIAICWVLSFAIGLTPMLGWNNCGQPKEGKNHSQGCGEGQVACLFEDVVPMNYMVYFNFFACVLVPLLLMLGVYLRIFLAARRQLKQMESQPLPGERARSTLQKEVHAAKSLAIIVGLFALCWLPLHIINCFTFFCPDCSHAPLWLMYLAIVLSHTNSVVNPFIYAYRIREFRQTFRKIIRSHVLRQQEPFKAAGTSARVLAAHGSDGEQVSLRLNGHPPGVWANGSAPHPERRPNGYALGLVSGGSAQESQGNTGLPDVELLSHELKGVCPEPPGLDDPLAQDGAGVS

[5] = molecular target: T2, hA2AAR; assay: cAMP assay, stimulation of cAMP, CHO cells; assay type: cell-based
Summary of the method: (§1)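 Stably transfected CHO cells (A1, A2A or A3AR) were seeded overnight at 37 °C, then given DMEM with 50 mM HEPES, 10 μM rolipram, 3 U/ml adenosine deaminase and rising test compound, for 30 min at 37 °C. For A1/A3, 10 μM forskolin was added for 15 min more; A2A plates were incubated 45 min. Cells were lysed in 0.1 M HCl; cAMP by immunoassay at 405 nm.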

[6] = molecular target: T1, hA3AR; assay: cAMP assay, inhibition of forskolin-stimulated cAMP, CHO cells; assay type: cell-based
Summary of the method: as §1

[7] = molecular target: T3, hA1AR (Homo sapiens, UniProt P30542); assay: as above; assay type: cell-based
T3 sequence (P30542 1-326): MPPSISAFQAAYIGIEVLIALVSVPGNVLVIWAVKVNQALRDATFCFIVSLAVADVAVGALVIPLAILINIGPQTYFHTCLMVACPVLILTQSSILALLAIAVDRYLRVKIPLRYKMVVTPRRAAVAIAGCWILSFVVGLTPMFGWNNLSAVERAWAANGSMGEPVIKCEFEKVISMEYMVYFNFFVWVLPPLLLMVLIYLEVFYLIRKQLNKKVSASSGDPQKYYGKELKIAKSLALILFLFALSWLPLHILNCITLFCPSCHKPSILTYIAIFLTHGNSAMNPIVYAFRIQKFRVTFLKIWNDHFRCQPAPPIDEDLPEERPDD
Summary of the method: as §1

[8] = molecular target: T3, hA1AR; conditions: read-out: Binding, Ki, A1; [3H]CCPA; previously reported; cited from earlier work
[9] = test system: A3AR-transfected HL-1 cells; assay: Luminescent caspase 3/7 assay of H2O2-induced apoptosis; assay type: cell-based, mouse; conditions: dendrimer 10 μM 1 h before 400 μM H2O2, 3 h
Summary of the method: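 HL-1 cells transfected with hA3AR were seeded at 30,000 cells/well and incubated overnight at 37 °C, then switched to DMEM with Ca/Mg. Dendrimer (10 μM) was added 1 h before H2O2 (400 μM) and kept throughout, with 3 h at 37 °C. An equal volume of Caspase-Glo 3/7 reagent was added for 90 min at room temperature before reading luminescence. Three independent experiments in triplicate, mean ± SD.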

[10] = molecular target: T1, hA3AR; assay: Radioligand membrane binding, [125I]AB-MECA, stably transfected CHO cells
[11] = molecular target: T2, hA2AAR; assay: Radioligand membrane binding, [3H]CGS21680, stably transfected HEK cells; conditions: read-out: Binding, Ki app, A2A, dendrimer concentration, mean ± SEM, n = 3
[12] = molecular target: T3, hA1AR; assay: Radioligand membrane binding, [3H]CCPA, stably transfected CHO cells; conditions: read-out: Binding, Ki app, A1, dendrimer concentration, mean ± SEM, n = 3

Molecule: OC[C@H]1O[C@@H](n2cnc3c(NC4CCCC4)nc(Cl)nc32)[C@H](O)[C@@H]1O [CCPA, 2-Chloro-N^6-cyclopentyladenosine]
Protection against H2O2-induced cytotoxicity in non-transfected HL-1 cells [1]: did not protect

Molecule: CCNC(=O)[C@H]1O[C@@H](n2cnc3c(N)nc(NCCc4ccc(CCC(=O)O)cc4)nc32)[C@H](O)[C@@H]1O [CGS21680, 2-[p-(2-carboxyethyl)phenylethyl-amino]-5′-N-ethylcarboxamidoadenosine]
Protection against H2O2-induced cytotoxicity in non-transfected HL-1 cells [1]: protected; also recorded: protective
IC50 ([1]; Mus musculus, HL-1, read-out: Protection from cell death induced by H2O2, untransfected cells, IC50): 7100 ± 2400 nM

Molecule: CNC(=O)[C@H]1O[C@@H](n2cnc3c(NCc4cccc(I)c4)nc(Cl)nc32)[C@H](O)[C@@H]1O [Cl-IB-MECA, 2-chloro-N^6-(3-iodobenzyl)-5′-N-methylcarboxamidoadenosine]
Protection against H2O2-induced cytotoxicity in non-transfected HL-1 cells [1]: neither IB-MECA nor Cl-IB-MECA gave protection
Protection against H2O2-induced cytotoxicity in A3AR-transfected HL-1 cells ([2]; LDH assay): revealed protection
IC50 ([2]; Mus musculus): 7900 ± 2300 nM

Molecule: CNC(=O)[C@H]1O[C@@H](n2cnc3c(NCc4cccc(I)c4)ncnc32)[C@H](O)[C@@H]1O [IB-MECA, N^6-(3-iodobenzyl)-5′-N-methylcarboxamidoadenosine]
Protection against H2O2-induced cytotoxicity in non-transfected HL-1 cells [1]: neither IB-MECA nor Cl-IB-MECA gave protection
Protection against H2O2-induced cytotoxicity in A3AR-transfected HL-1 cells ([2]; LDH assay): revealed protection
EC50 ([2]; Mus musculus, HL-1, 4 h): 3800 nM
IC50 ([2]; Mus musculus): 3800 ± 1400 nM

Molecule: CCOC(=O)C1=C(C)NC(c2ccccc2)=C(C(=O)OCc2ccccc2)C1C#Cc1ccccc1 (stereo not drawn) [MRS1191]
Effect of A3 antagonist on protection afforded by IB-MECA from H2O2-induced cell death ([2]; MRS1191 10 μM 1 h before IB-MECA 30 μM, 750 μM H2O2, 4 h, transfected HL-1 cells): prevented the protection

Molecule: CCNC(=O)[C@H]1O[C@@H](n2cnc3c(N)ncnc32)[C@H](O)[C@@H]1O [NECA, 5′-N-ethylcarboxamidoadenosine]
Protection against H2O2-induced cytotoxicity in non-transfected HL-1 cells [1]: protected; also recorded: protective
EC50 ([2]; 750 μM H2O2, 4 h): 3900 nM

Agonist efficacy in cAMP assay, A2AAR (stimulation) [5]: potent full agonist
Agonist efficacy in cAMP assay, A3AR (inhibition) [6]: potent full agonist
Agonist efficacy in cAMP assay, A1AR (inhibition) [7]: potent full agonist
Molecule: N-(2-Aminoethyl)-ADAC [compound 4]
Ki [3]: 9.5 ± 2 nM
Ki [4]: 300 ± 20 nM
Ki [8]: 43 ± 5 nM

Activity in assay of A3AR-mediated cAMP inhibition at 10 μM ([6]; 10 μM): inactive
Molecule: PAMAMG5.5-1(AF488-ED) [compound 7]
Effect on H2O2-induced apoptosis (caspase 3/7 luminescence) [9]: did not significantly decrease; also recorded: not by 7

Ki ([10]; read-out: Binding, Ki app, A3, [125I]AB-MECA, dendrimer concentration, mean ± SEM, n = 3): 15 ± 4 nM
Selectivity for the A3AR in binding ([10]; versus A1 and A2AARs): only slightly selective
Ki [11]: 80 ± 17 nM
Ki [12]: 140 ± 65 nM
Molecule: PAMAMG5.5-1(AF488-ED)-60(N-(2-aminoethyl)-ADAC) [compound 8]
Protection against H2O2-induced cytotoxicity in non-transfected HL-1 cells [1]: did not show cytoprotection
Protection against H2O2-induced cytotoxicity in A3AR-transfected HL-1 cells ([2]; LDH assay): highly potent
IC50 value less than those of monomeric A3AR agonists IB-MECA and Cl-IB-MECA ([2]; A3AR-transfected HL-1 cells, LDH assay): 100- to 200 fold
Selectivity in assay of adenylate cyclase inhibition / AR activation ([6]; versus A1 and A2AARs): nonselective; also recorded: nonselectively
Effect on H2O2-induced apoptosis (caspase 3/7 luminescence) [9]: significantly decreased; also recorded: significant protection

Reference: PMC2880883 (Biochemical pharmacology, 2010)
